Measured values as given in ChEMBL document CHEMBL1799920, “Total synthesis and pharmacological characterization of solomonsterol A, a potent marine pregnane-X-receptor agonist endowed with anti-inflammatory activity” (J Med Chem, 2011).
Calls of active or inactive are those of the source.

What was measured:
Settings in all cases: C57Bl/6
[1] = system: Mus musculus; assay: Antiinflammatory activity against trinitrobenzenesulfonic acid-induced colitis in human PXR expressing transgenic C57/BL6 mouse assessed as decrease in evidence of mucosal hemorrhage damage at 10 mg/kg, po qd administered 3 days before TNBS challenge measured after 7 days; format: functional, organism-based; parameters: dose 10 mg/kg
Summary of the method: (§1)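 hPXR male mice were fasted 16 h and given TNBS intrarectally (0.5 mg/mouse in 50% ethanol). Oral 10 mg/kg once daily (DMSO stock diluted in 1% methylcellulose) began 3 days before TNBS; vehicle controls received 1% methylcellulose. Four days after TNBS, colon macroscopic appearance was graded blind for induration, edema, thickness and mucosal hemorrhage. n = 6–7.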

[2] = system: Mus musculus; assay: Antiinflammatory activity against trinitrobenzenesulfonic acid-induced colitis in human PXR expressing transgenic C57/BL6 mouse assessed as increase in TGF-beta1 protein level in colon at 10 mg/kg, po qd after 5 days
[3] = system: Mus musculus; assay: Antiinflammatory activity against trinitrobenzenesulfonic acid-induced colitis in human PXR expressing transgenic C57/BL6 mouse assessed as decrease in cellular infiltrate in colon at 10 mg/kg, po qd administered 3 days before TNBS challenge measured after 7 days; format: functional, organism-based; parameters: dose 10 mg/kg
Summary of the method: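 TNBS colitis in male hPXR mice (human PXR on mouse PXR-null background). After a 16 h fast and light ketamine/xylazine i.p. anesthesia, mice received TNBS 0.5 mg/mouse in 50% ethanol intrarectally by catheter. Dosing was 10 mg/kg orally once daily, dissolved in DMSO and diluted in 1% methylcellulose, starting 3 days before TNBS. Colons were taken 4 days after TNBS and stained with H&E. n = 6–7.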

[4] = system: Mus musculus; assay: Antiinflammatory activity against trinitrobenzenesulfonic acid-induced colitis in human PXR expressing transgenic C57/BL6 mouse assessed as decrease in MIP-1alpha protein level in colon at 10 mg/kg, po qd after 5 days; format: functional, organism-based; parameters: dose 10 mg/kg
[5] = system: Mus musculus; assay: Antiinflammatory activity against trinitrobenzenesulfonic acid-induced colitis in human PXR expressing transgenic C57/BL6 mouse assessed as decrease in thickness of colon at 10 mg/kg, po qd administered 3 days before TNBS challenge measured after 7 days; format: functional, organism-based; parameters: dose 10 mg/kg; summary of the method: as §1
[6] = system: Mus musculus; assay: Antiinflammatory activity against trinitrobenzenesulfonic acid-induced colitis in human PXR expressing transgenic C57/BL6 mouse assessed as decrease in thickness of colon at 10 mg/kg, ip administered on day 1 after TNBS challenge measured after 5 days; format: functional, organism-based; parameters: dose 10 mg/kg
Summary of the method: (§2)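 Therapeutic protocol in male hPXR mice. Colitis was induced with intrarectal TNBS 0.5 mg/mouse in 50% ethanol after a 16 h fast and light ketamine/xylazine anaesthesia. Drug at 10 mg/kg was given once daily from day 1 after TNBS. Mice were sacrificed 5 days after TNBS; n = 4–6 per group.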

[7] = system: Mus musculus; assay: Antiinflammatory activity against trinitrobenzenesulfonic acid-induced colitis in human PXR expressing transgenic C57/BL6 mouse assessed as decrease in occurrence of diarrhea at 10 mg/kg, ip qd administered 3 days before TNBS challenge measured after 7 days; format: functional, organism-based; parameters: dose 10 mg/kg
Summary of the method: (§3)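 Male hPXR mice (human PXR on mouse PXR-null background). Fasted 16 h and lightly anaesthetised with ketamine/xylazine, then given TNBS 0.5 mg/mouse in 50% ethanol intrarectally in 150 μL. Drug was dissolved in DMSO, diluted in 1% methylcellulose and given i.p. once daily for 3 days before TNBS. Vehicle controls received methylcellulose. Mice were sacrificed 4 days after TNBS; n = 6–7 per group.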

[8] = system: Mus musculus; assay: Antiinflammatory activity against trinitrobenzenesulfonic acid-induced colitis in human PXR expressing transgenic C57/BL6 mouse assessed as decrease in MIP-1alpha protein level in colon at 10 mg/kg, ip qd after 5 days; format: functional, organism-based; parameters: dose 10 mg/kg
[9] = system: Mus musculus; assay: Antiinflammatory activity against trinitrobenzenesulfonic acid-induced colitis in human PXR expressing transgenic C57/BL6 mouse assessed as decrease in evidence of mucosal hemorrhage in colon at 10 mg/kg, ip administered on day 1 after TNBS challenge measured after 5 days; format: functional, organism-based; parameters: dose 10 mg/kg; summary of the method: as §2
[10] = system: Mus musculus; assay: Antiinflammatory activity against trinitrobenzenesulfonic acid-induced colitis in human PXR expressing transgenic C57/BL6 mouse assessed as decrease in edema of colon at 10 mg/kg, ip administered on day 1 after TNBS challenge measured after 5 days; format: functional, organism-based; parameters: dose 10 mg/kg; summary of the method: as §2
[11] = system: Mus musculus; assay: Antiinflammatory activity against trinitrobenzenesulfonic acid-induced colitis in human PXR expressing transgenic C57/BL6 mouse assessed as decrease in occurrence of diarrhea at 10 mg/kg, ip administered on day 1 after TNBS challenge measured after 5 days; format: functional, organism-based; parameters: dose 10 mg/kg; summary of the method: as §2
[12] = system: Mus musculus; assay: Antiinflammatory activity against trinitrobenzenesulfonic acid-induced colitis in human PXR expressing transgenic C57/BL6 mouse assessed as decrease in presence of indurations in colon at 10 mg/kg, ip administered on day 1 after TNBS challenge measured after 5 days; format: functional, organism-based; parameters: dose 10 mg/kg; summary of the method: as §2
[13] = system: Mus musculus; assay: Antiinflammatory activity against trinitrobenzenesulfonic acid-induced colitis in human PXR expressing transgenic C57/BL6 mouse assessed as decrease in appearance of submucosal edema in colon at 10 mg/kg, ip qd administered 3 days before TNBS challenge measured after 7 days by haematoxylin/eosin staining; format: functional, organism-based; parameters: dose 10 mg/kg; summary of the method: as §3
[14] = system: Mus musculus; assay: Antiinflammatory activity against trinitrobenzenesulfonic acid-induced colitis in human PXR expressing transgenic C57/BL6 mouse assessed as decrease in appearance of epithelial erosions in colon at 10 mg/kg, ip qd administered 3 days before TNBS challenge measured after 7 days by haematoxylin/eosin staining; format: functional, organism-based; parameters: dose 10 mg/kg; summary of the method: as §3
[15] = system: Mus musculus; assay: Antiinflammatory activity against trinitrobenzenesulfonic acid-induced colitis in human PXR expressing transgenic C57/BL6 mouse assessed as induction of CYP3A11 mRNA expression in colon at 10 mg/kg, ip qd after 5 days by quantitative RT-PCR; format: functional, organism-based; parameters: dose 10 mg/kg; summary of the method: as §3
[16] = system: Mus musculus; assay: Antiinflammatory activity against trinitrobenzenesulfonic acid-induced colitis in human PXR expressing transgenic C57/BL6 mouse assessed as decrease in IL-12p70 protein level in colon at 10 mg/kg, ip qd after 5 days; format: functional, organism-based; parameters: dose 10 mg/kg
[17] = system: Mus musculus; assay: Antiinflammatory activity against trinitrobenzenesulfonic acid-induced colitis in human PXR expressing transgenic C57/BL6 mouse assessed as decrease in goblet cells in colon at 10 mg/kg, ip administered on day 1 after TNBS challenge measured after 5 days by microscopically; format: functional, organism-based; parameters: dose 10 mg/kg; summary of the method: as §2
[18] = system: Mus musculus; assay: Antiinflammatory activity against trinitrobenzenesulfonic acid-induced colitis in human PXR expressing transgenic C57/BL6 mouse assessed as decrease in colonic myeloperoxidase activity at 10 mg/kg, ip qd after 5 days using trimethylbenzidine as substrate by spectrophotometry; format: functional, organism-based; parameters: dose 10 mg/kg; summary of the method: as §3
[19] = system: Mus musculus; assay: Antiinflammatory activity against trinitrobenzenesulfonic acid-induced colitis in human PXR expressing transgenic C57/BL6 mouse assessed as decrease in vascular density in colon at 10 mg/kg, ip administered on day 1 after TNBS challenge measured after 5 days by microscopically

Measured: Activity

CO[C@H]1/C=C/O[C@@]2(C)Oc3c(C)c(O)c4c(O)c(c5c(nc6cc(C)ccn65)c4c3C2=O)NC(=O)/C(C)=C\C=C\[C@H](C)[C@H](O)[C@@H](C)[C@@H](O)[C@@H](C)[C@H](OC(C)=O)[C@@H]1C [RIFAXIMIN]
active: [1] | [2] | [3] | [4] | [5]

C[C@H](CCCOS(=O)(=O)O)[C@H]1CC[C@H]2[C@@H]3CC[C@H]4C[C@H](OS(=O)(=O)O)[C@@H](OS(=O)(=O)O)C[C@]4(C)[C@H]3CC[C@]12C [SOLOMONSTEROL A]
not listed: [1] | [2] | [3] | [4] | [5]
active: all other assays above
